Experimental findings from ChEMBL document CHEMBL1129424, “Heterocyclic amides: inhibitors of acyl-CoA:cholesterol O-acyl transferase with hypocholesterolemic activity in several species and antiatherosclerotic activity in the rabbit” (J Med Chem, 1996) are described below.

One test concerns Rattus norvegicus. Description: Percent change in total cholesterol in the acute cholesterol-fed rat model (APCC) of hypercholesterolemia at 3 mg/Kg. Type of test: functional. A digest of the protocol:
(§1)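 Acute rat model: compound given by gavage at 30 or 3 mg/kg in 1.5% carboxymethylcellulose/0.2% Tween-20 in water (3-4 pm). Rats then fed overnight a diet with 5.5% peanut oil, 1.5% cholesterol, 0.5% cholic acid. Result is percent decrease in plasma total cholesterol versus controls.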
As to `CCCCCCCCCCCCc1cnn(C(C(=O)Nc2c(OC)cc(OC)cc2OC)c2ccccc2)c1` (centres undefined), the DeltaTC was -59%.
The same measure, in the same setting: the same measure for `CCCCCCCCCCCCc1cc(CC(=O)Nc2c(OC)cc(OC)cc2OC)on1`: -42%; for `CCCCCCCCCCCCc1nnc(C(C(=O)Nc2c(OC)cc(OC)cc2OC)c2ccccc2)o1` (centres undefined): -64%; for `CCCCCCCCCCCCc1cc(C(C(=O)Nc2c(C(C)C)cccc2C(C)C)c2ccccc2)on1` (centres undefined): -10%.

The next test is filed under the species Rattus norvegicus. The test is described as follows: Compound was tested for the percent change in total cholesterol (TC) by chronic rat model. Type of test: functional.
As for `CCCCCCCCCCCCc1nnc(C(C(=O)Nc2c(OC)cc(OC)cc2OC)c2ccccc2)o1` (centres undefined), the CPCC is given as -39.

Test system in a further test: not listed separately
Description: Acyl coenzyme A:cholesterol acyltransferase inhibition in cell culture measured in murine IC-21 macrophages. In a few lines: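 Murine IC-21 macrophages preincubated 16 h in serum-free DMEM with albumin (20 μM) and phosphatidylserine/cholesterol vesicles; then compound in DMSO for 1 h, then 14C-sodium oleate added for 4 more h. Lipids extracted in hexane/2-propanol with [14C]cholesterol internal standard; neutral lipids separated by TLC, phosphorimaged; protein by Lowry. IC50 is the concentration giving 50% inhibition.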
`CCCCCCCCCCCCc1nnc(C(C(=O)Nc2c(OC)cc(OC)cc2OC)c2ccccc2)o1` (centres undefined) came in with an IC50 of 48 nM.

The target in a further test is T1, Sterol O-acyltransferase 1 (Rattus norvegicus) (UniProt O70536).
T1 sequence (whole entry): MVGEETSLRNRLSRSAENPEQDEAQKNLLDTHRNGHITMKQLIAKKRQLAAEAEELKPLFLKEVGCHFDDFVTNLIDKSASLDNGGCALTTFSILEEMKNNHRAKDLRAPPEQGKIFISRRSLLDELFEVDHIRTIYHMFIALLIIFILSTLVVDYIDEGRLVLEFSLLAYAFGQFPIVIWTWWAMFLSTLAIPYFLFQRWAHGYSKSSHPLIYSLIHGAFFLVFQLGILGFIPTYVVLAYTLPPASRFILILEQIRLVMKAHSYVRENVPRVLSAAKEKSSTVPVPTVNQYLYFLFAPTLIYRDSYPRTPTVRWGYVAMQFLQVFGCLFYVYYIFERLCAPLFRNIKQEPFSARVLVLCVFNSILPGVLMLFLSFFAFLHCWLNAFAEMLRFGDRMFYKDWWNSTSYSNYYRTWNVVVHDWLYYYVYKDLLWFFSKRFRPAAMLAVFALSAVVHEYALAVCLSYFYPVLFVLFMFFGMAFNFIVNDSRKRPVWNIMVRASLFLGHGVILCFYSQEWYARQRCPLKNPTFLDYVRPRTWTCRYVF
Description: Inhibition of rat liver microsomal Acyl coenzyme A:cholesterol acyltransferase 1 from rabbit plasma after an oral dose of 25 mg/kg. Type of test: cell-free. A digest of the protocol:
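Male New Zealand white rabbits conditioned to meal feeding for 1 week, then given a meal containing drug at 25 mg/kg in 3% peanut oil/3% coconut oil vehicle. Plasma was sampled at 0, 1, 2 and 4 h and extracted into hexane, then redissolved in chloroform/methanol (2:1). It was assayed for liver microsomal ACAT inhibition against standards of compound spiked into rabbit plasma in DMSO.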
`CCCCCCCCCCCCc1nnc(C(C(=O)Nc2c(OC)cc(OC)cc2OC)c2ccccc2)o1` (centres undefined) yielded an inhibition of 21%.

The test system of a further test is Rattus norvegicus. The test is described as follows: Percent change in total cholesterol in the acute cholesterol-fed rat model (APCC) of hypercholesterolemia at 30 mg/Kg. Type of test: functional. In a few lines: as §1
As to `CCCCCCCCCCCCc1cc(C(C)(C)C(=O)Nc2c(OC)cc(OC)cc2OC)no1`, the DeltaTC is listed as -40%.
On the same count and under the same terms, next, `CCCCCCCCCCCCc1cc(C2(C(=O)Nc3c(OC)cc(OC)cc3OC)CCCC2)no1`: -29%; `CCCCCCCCCCCCc1cc(C(C(=O)Nc2ccc(F)cc2F)c2ccccc2)no1` (centres undefined): -29%.
Same read-out and setting: next, `CCCCCCCCCCCCc1cnn(C(C(=O)Nc2c(OC)cc(OC)cc2OC)c2ccccc2)c1` (centres undefined): -72%.
In the case of `CCCCCCCCCCCCc1cc(CC(=O)Nc2c(OC)cc(OC)cc2OC)on1`, the DeltaTC is -59%.
For the molecule `CCCCCCCCCCCCc1nnc(C(C(=O)Nc2c(OC)cc(OC)cc2OC)c2ccccc2)o1` (centres undefined), the DeltaTC is reported as -57%.
Regarding `CCCCCCCCCCCCc1cc(C(C(=O)Nc2c(C(C)C)cccc2C(C)C)c2ccccc2)on1` (centres undefined), the DeltaTC is reported as -52%.
On to `CCCCCCCCCCCCc1cc(C(C(=O)Nc2ccc(F)cc2F)c2ccccc2)on1` (centres undefined), for which the DeltaTC is -50%.

The next test concerns the target T2, Sterol O-acyltransferase 1 (Rattus norvegicus, UniProt O70536).
T2 sequence (O70536 whole entry): T1 sequence (whole entry)
Description: Inhibition of Acyl coenzyme A:cholesterol acyltransferase 1 from rat liver microsomes. In a few lines: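 Microsomes isolated from livers of cholesterol-fed rats were incubated with compound and [1-14C]oleoyl-CoA to measure ACAT inhibition; IC50 reported in μM.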
`CCCCCCCCCCCCc1cc(C(C)(C)C(=O)Nc2c(OC)cc(OC)cc2OC)no1` returned an IC50 of 150 nM.
`CCCCCCCCCCCCc1cc(C(C(=O)Nc2c(C(C)C)cccc2C(C)C)c2ccccc2)no1` (centres undefined) yielded a 50% inhibitory concentration (IC50) of 24 nM.
Consider `CCCCCCCCCCCCc1cc(C2(C(=O)Nc3c(OC)cc(OC)cc3OC)CCCC2)no1`, for which the midpoint of inhibition, the IC50, lay at 100 nM.
Still for that read-out and setting: next, `CCCCCCCCCCCCc1cc(C(C(=O)Nc2ccc(F)cc2F)c2ccccc2)no1` (centres undefined): 100 nM.
The molecule `CCCCCCCCCCCCc1cnn(C(C(=O)Nc2c(OC)cc(OC)cc2OC)c2ccccc2)c1` (centres undefined) came in with an IC50 of 46 nM.
Still for that read-out and setting: the same measure for `CCCCCCCCCCCCc1cc(CC(=O)Nc2c(OC)cc(OC)cc2OC)on1`: 32 nM; for `CCCCCCCCCCCCc1nnc(C(C(=O)Nc2c(OC)cc(OC)cc2OC)c2ccccc2)o1` (centres undefined): 17 nM; for `CCCCCCCCCCCCc1cc(C(C(=O)Nc2c(C(C)C)cccc2C(C)C)c2ccccc2)on1` (centres undefined): 19 nM.
For the molecule `CCCCCCCCCCCCc1cc(C(C(=O)Nc2ccc(F)cc2F)c2ccccc2)on1` (centres undefined), the IC50 turned out to be 51 nM.

As usually defined, the IC50 is the midpoint of a concentration-inhibition curve. Lower therefore signals greater potency in that assay. Broadly, the inhibition is how much of the control response was suppressed.
